# Assay results reported in ChEMBL document CHEMBL4834402, “Discovery of TAK-981, a First-in-Class Inhibitor of SUMO-Activating Enzyme for the Treatment of Cancer” (J Med Chem, 2021).
# Calls of active or inactive are those of the source. The calls are words filed in the database; no cut-off is given here.
# How the values were obtained:
# [1] = target: T1, NEDD8 activating enzyme (Homo sapiens, UniProt Q8TBC4); assay: Inhibition of recombinant NAE (unknown origin) in presence of ATP at Km concentration by HTRF assay; type: protein-complex assay
# T1 sequence (Q8TBC4 whole entry): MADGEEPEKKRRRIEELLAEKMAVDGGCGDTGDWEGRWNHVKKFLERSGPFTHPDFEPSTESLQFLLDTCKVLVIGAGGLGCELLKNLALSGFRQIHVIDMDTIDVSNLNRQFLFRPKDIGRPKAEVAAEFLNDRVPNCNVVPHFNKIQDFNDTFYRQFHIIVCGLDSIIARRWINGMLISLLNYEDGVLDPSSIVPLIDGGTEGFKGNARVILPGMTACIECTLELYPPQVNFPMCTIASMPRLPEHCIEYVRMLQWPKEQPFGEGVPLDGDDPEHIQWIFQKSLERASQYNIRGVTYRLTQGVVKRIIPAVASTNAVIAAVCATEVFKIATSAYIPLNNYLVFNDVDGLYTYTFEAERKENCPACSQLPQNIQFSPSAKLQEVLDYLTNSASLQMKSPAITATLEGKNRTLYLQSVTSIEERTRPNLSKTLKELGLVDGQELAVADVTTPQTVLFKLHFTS
# T1 sequence (Q13564 whole entry): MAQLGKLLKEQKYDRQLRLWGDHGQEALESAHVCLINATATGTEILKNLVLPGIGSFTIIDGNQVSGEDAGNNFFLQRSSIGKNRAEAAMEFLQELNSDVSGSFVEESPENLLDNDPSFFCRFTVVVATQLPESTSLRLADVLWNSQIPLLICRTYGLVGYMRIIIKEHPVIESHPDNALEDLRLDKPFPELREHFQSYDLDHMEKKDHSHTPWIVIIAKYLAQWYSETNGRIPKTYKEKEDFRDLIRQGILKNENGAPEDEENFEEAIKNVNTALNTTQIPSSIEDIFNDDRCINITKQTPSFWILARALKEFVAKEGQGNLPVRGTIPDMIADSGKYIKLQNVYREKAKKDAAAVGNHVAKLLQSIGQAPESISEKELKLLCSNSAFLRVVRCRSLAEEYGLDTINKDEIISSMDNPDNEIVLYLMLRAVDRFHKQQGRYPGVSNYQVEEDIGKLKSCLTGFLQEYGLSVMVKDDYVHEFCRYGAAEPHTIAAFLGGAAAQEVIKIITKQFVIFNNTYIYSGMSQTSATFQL
# [2] = test system: HCT-116; assay: Antitumor activity against human HCT116 cells xenografted in sc dosed NCr nude mouse assessed as tumor growth inhibition administered twice per day for 21 days by vernier caliper method; type: functional, organism-based; settings: dose 150.0 mg/kg, time 21.0 day
# Method in brief: (§1)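 Female NCr nude mice with HCT-116 tumors, n = 10/arm, dosed subcutaneously until Day 21. Schedules were BID x21 (days 1–21) or BID BIW (days 1, 4, 8, 11, 15, 18, 21).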
# [3] = test system: HCT-116; assay: Antitumor activity against human HCT116 cells xenografted in sc dosed NCr nude mouse assessed as tumor growth inhibition administered on day 1, 4, 8, 11, 15, 18 and 21 by vernier caliper method; type: functional, organism-based; settings: dose 200.0 mg/kg, time 21.0 day; method in brief: as §1
# [4] = test system: HCT-116; assay: Antitumor activity against human HCT116 cells xenografted in sc dosed NCr nude mouse assessed as tumor growth inhibition administered on day 1, 2, 8, 9, 15, […] and […] by vernier caliper method; type: functional, organism-based; settings: dose 150.0 mg/kg, time 21.0 day
# [5] = test system: HCT-116; assay: Cytotoxicity against human HCT116 cells assessed as reduction in cell viability after 72 hrs by CellTiter-Glo luminescent assay; type: functional, cell-based; settings: HCT-116, 72 h
# [6] = test system: OCI-Ly10; assay: Cytotoxicity against human OCI-LY10 cells assessed as reduction in cell viability after 72 hrs by CellTiter-Glo luminescent assay; type: functional, cell-based; settings: OCI-Ly10, 72 h
# [7] = Lipophilicity, logD of compound at pH 7.4; type: physicochemical; settings: buffer
# [8] = Dissociation constant , pKa of the compound; type: physicochemical
# [9] = Apparent permeability across apical to basolateral side in human Caco2 cells; type: ADME, cell-based; settings: Caco-2
# [10] = Apparent permeability across basolateral to apical side in human Caco2 cells; type: ADME, cell-based; settings: Caco-2
# [11] = target: Carbonic anhydrase 1 (Homo sapiens, UniProt P00915); assay: Inhibition of human erythrocyte CA1 using fluorescein diacetate as substrate at […] by fluorometric esterase assay
# Sequence of Carbonic anhydrase 1 (P00915 whole entry): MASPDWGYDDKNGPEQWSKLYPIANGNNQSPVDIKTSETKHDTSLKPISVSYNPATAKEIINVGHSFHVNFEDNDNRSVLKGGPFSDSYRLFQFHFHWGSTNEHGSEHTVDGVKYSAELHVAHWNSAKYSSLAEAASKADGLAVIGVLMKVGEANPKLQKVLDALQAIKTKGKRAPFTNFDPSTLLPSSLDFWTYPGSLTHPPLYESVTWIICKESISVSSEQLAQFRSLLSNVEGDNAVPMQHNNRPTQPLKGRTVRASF
# [12] = AUC in rat blood at 1 mg/kg, iv; type: ADME, organism-based; parameters: dose 1 mg/kg
# [13] = AUC in rat plasma at 1 mg/kg, iv; type: ADME, organism-based; parameters: dose 1 mg/kg
# [14] = Clearance in rat blood at 1 mg/kg, iv; type: ADME, organism-based; settings: in vivo
# [15] = Clearance in rat plasma at 1 mg/kg, iv; type: ADME, organism-based; settings: in vivo
# [16] = Volume of distribution at steady state in rat blood at 1 mg/kg, iv; type: ADME, organism-based; settings: read-out: Vdss
# [17] = Volume of distribution at steady state in rat plasma at 1 mg/kg, iv; type: ADME, organism-based; settings: read-out: Vdss
# [18] = Half life in rat blood at 1 mg/kg, iv; type: ADME, organism-based
# [19] = Half life in rat plasma at 1 mg/kg, iv; type: ADME, organism-based
# [20] = AUC in rat blood at 10 mg/kg, po; type: ADME, organism-based; parameters: dose 10 mg/kg
# [21] = AUC in rat plasma at 10 mg/kg, po; type: ADME, organism-based; parameters: dose 10 mg/kg
# [22] = Oral bioavailability in rat blood at 10 mg/kg; type: ADME, organism-based
# [23] = Oral bioavailability in rat plasma at 10 mg/kg; type: ADME, organism-based
# [24] = target: T2, SUMO-activating enzyme (Homo sapiens, UniProt Q9UBT2); assay: Inhibition of recombinant SAE (unknown origin) assessed as reduction in transfer of SUMO1 to UBC9 using SUMO1 as a substrate in presence of ATP at Km concentration by HTRF assay; type: protein-complex assay
# T2 sequence (Q9UBE0 whole entry): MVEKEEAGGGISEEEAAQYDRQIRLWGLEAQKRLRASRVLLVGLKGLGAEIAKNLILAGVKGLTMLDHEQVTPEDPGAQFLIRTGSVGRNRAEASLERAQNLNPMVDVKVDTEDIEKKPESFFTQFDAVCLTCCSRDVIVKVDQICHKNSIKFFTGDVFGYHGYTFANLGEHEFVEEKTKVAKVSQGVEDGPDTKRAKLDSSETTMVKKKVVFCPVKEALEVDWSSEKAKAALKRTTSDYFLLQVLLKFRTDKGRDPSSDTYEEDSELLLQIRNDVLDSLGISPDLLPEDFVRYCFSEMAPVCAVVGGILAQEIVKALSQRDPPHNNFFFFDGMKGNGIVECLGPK
# T2 sequence (Q9UBT2 whole entry): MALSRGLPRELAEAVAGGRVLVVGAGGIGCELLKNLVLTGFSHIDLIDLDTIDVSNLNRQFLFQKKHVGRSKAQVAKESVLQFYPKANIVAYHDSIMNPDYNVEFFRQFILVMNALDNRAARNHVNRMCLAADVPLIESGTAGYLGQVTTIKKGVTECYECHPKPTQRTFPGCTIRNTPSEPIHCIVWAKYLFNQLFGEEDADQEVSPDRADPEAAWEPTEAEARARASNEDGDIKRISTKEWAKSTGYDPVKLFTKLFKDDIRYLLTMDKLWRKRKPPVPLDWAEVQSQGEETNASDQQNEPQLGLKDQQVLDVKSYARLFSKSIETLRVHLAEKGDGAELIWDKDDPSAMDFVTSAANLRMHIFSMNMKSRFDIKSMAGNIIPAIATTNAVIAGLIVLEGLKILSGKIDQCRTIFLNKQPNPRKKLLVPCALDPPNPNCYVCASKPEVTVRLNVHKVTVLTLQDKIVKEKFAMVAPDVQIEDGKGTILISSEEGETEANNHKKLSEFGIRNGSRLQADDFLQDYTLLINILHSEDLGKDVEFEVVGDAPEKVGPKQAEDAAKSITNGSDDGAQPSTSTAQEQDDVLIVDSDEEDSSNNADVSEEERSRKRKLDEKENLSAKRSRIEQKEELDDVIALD
# Method in brief: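 HTRF transthiolation assay measuring transfer of SUMO1 to UBC9, the E2 for SAE.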
# [25] = Inhibition of recombinant UAE (unknown origin) in presence of ATP at Km concentration by HTRF assay; parameters: species or system Homo sapiens
# [26] = target: T2, SUMO-activating enzyme; assay: Inhibition of SAE in human HCT116 cells assessed as reduction in redistribution of SUMO2/3 proteins from nucleus to cytosol incubated for 4 hrs by immunofluorescence assay; type: cell-based, HCT-116
# Method in brief: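 HCT-116 cells exposed to compound across a concentration range for 4 h, then stained with anti-SUMO2/3 monoclonal antibody. Automated imaging scored the nuclear (inner) to cytoplasmic (outer) SUMO2/3 ratio. IC50 taken from the dose response.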
# [27] = Efflux ratio of apparent permeability across basolateral to apical side over apical to basolateral side in human Caco-2 cells; type: ADME, cell-based
# [28] = Solubility of compound in 10% hydroxypropyl-beta-cyclodextrin after 24 hrs; type: physicochemical
# [29] = target: Carbonic anhydrase 2 (Homo sapiens, UniProt P00918); assay: Inhibition of recombinant human CA2 expressed in Escherichia coli using fluorescein diacetate as substrate at […] by fluorometric esterase assay
# [30] = target: T3, SUMO-activating enzyme (Homo sapiens) (UniProt Q9UBE0+Q9UBT2); assay: Inhibition of SAE in human HCT116 cells xenografted in NCr nude mouse assessed as reduction in SUMO2/3 protein conjugates at 50 mg/kg, iv and measured up to 16 hrs by immunohistochemistry analysis; type: organism-based; settings: HCT-116
# Method in brief: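 HCT-116 tumors in female Ncr nude mice, n = 3 per time point, after a single IV dose at t = 0. SUMO2/3 conjugation in tumors measured by IHC at 2, 4, 8 and 16 h. Read-out is nuclei staining positive for SUMO2/3 conjugates over total nuclei, normalized to vehicle-treated animals (time = 0 h), expressed as percent inhibition.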
# [31] = target: T3, SUMO-activating enzyme (Homo sapiens); assay: Inhibition of SAE in human HCT116 cells xenografted in NCr nude mouse assessed as improvement in SUMO-inhibitor adduct durability at 50 mg/kg, iv and measured up to 16 hrs by mass spectrometry; type: organism-based; settings: HCT-116
# Method in brief: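 Single IV dose at t = 0 to female Ncr nude mice bearing HCT-116 tumors, n = 3 per time point. Tumors harvested 2, 4, 8 and 16 h post-injection. Read-out is the adduct/SAE ratio: quantity of SUMO-compound adduct over quantity of total SAE enzyme, both measured by mass spectrometry. Values are averaged per time point.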
# [32] = test system: HCT-116; assay: Antitumor activity against human HCT-116 cells xenografted in Ncr/nude mouse assessed as tumor growth inhibition at 50 mg/kg, sc administered once daily for 21 days and measured twice weekly; type: functional, organism-based; settings: time 21.0 day
# Method in brief: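 Female Ncr/nude mice carrying HCT-116 tumors (~200 mm3) were randomized, n = 8/group, with treatment from Day 1. Schedules were QD x21 (Days 1–21) or QD x3/week (three consecutive dosing days, four off). Tumor volume was measured twice weekly.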
# [33] = test system: OCI-Ly10; assay: Antitumor activity against human OCI-Ly10 cells xenografted in CB17 SCID mouse assessed as tumor growth inhibition at 50 mg/kg, sc mg/kg administered once daily for 21 days and measured twice weekly; type: functional, organism-based; settings: time 21.0 day
# Method in brief: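 Female CB17 SCID mice carrying OCI-Ly10 tumors (~200 mm3) were randomized, n = 8/group, with treatment from Day 1. Schedules were QD x21 (Days 1–21) or QD x3/week (three consecutive dosing days, four off). Tumor volume was measured twice weekly.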
# [34] = target: T2, SUMO-activating enzyme; assay: Inhibition of SAE (unknown origin) using SUMO1 as substrate incubated for 60 mins in presence of ATP and PPi by pyrophosphate exchange assay; type: protein-complex assay
# Method in brief: (§2)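 Pyrophosphate exchange assay of E1 activity at 1 mM ATP. Substrates were SUMO1 or SUMO2 for SAE, Ub for UAE and Nedd-8 for NAE.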
# [35] = target: T2, SUMO-activating enzyme; assay: Inhibition of SAE (unknown origin) using SUMO2 as substrate incubated for 60 mins in presence of ATP and PPi by pyrophosphate exchange assay; type: protein-complex assay; method in brief: as §2
# [36] = Inhibition of UAE (unknown origin) using Ub as substrate incubated for 60 mins in presence of ATP and PPi by pyrophosphate exchange assay; parameters: species or system Homo sapiens; method in brief: as §2
# [37] = target: T1, NEDD8 activating enzyme; assay: Inhibition of NAE (unknown origin) using Nedd-8 as substrate incubated for 60 mins in presence of ATP and PPi by pyrophosphate exchange assay; type: protein-complex assay; method in brief: as §2
# [38] = target: T2, SUMO-activating enzyme; assay: Inhibition of SAE in human HCT116 cells assessed as reduction in conjugation of SUMO proteins to UBC9 by Western blot analysis; type: cell-based, HCT-116
# Method in brief: (§3)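 HCT116 cells, quantitative Western blot of E2–UBL conjugates. Read-outs were SUMO–UBC9 for SAE, ubiquitin–[…] for UAE and Nedd-8–[…] for NAE.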
# [39] = Inhibition of UAE in human HCT116 cells assessed as reduction in conjugation of ubiquitin to […] by Western blot analysis; type: cell-based; settings: hct-116; method in brief: as §3
# [40] = target: T1, NEDD8 activating enzyme; assay: Inhibition of NAE in human HCT116 cells assessed as reduction in conjugation of Nedd8 […] by Western blot analysis; type: cell-based, HCT-116; method in brief: as §3
IC50 [1],logD [7],pKa [8],Papp A→B [9],Papp B→A [10],IC50 [11],AUC [12],AUC [13],clearance [14],clearance [15],Vd [16],Vd [17],half-life [18],half-life [19],AUC [20],AUC [21],bioavailability [22],bioavailability [23],SMILES,EC50 [5],EC50 [6],also measured
228 nM,2.6,3.6,1.2 ×10⁻⁶ cm/s,64 ×10⁻⁶ cm/s,50 nM,19.1 µM·h,0.4 µM·h,1.67 mL/min/kg,85 mL/min/kg,0.1 L/kg,5.1 L/kg,1.2 h,0.9 h,10.8 µM·h,0.1 µM·h,6.9%,7.1%,NS(=O)(=O)OC[C@H]1C[C@@H](Nc2ncncc2C(=O)c2ccn(Cc3cccc(Br)c3)n2)C[C@@H]1O,90 nM,55 nM,Activity [2]: Dose-Dependent Effect; Activity [3]: Dose-Dependent Effect; Activity [4]: Dose-Dependent Effect
386 nM,1.9,3.5,4 ×10⁻⁶ cm/s,64 ×10⁻⁶ cm/s,50 nM,12.5 µM·h,0.3 µM·h,1.67 mL/min/kg,86.7 mL/min/kg,0.2 L/kg,5 L/kg,4 h,1.5 h,24.1 µM·h,0.6 µM·h,19%,18%,Cc1sc(C(=O)c2cncnc2N[C@@H]2C[C@H](COS(N)(=O)=O)[C@@H](O)C2)cc1C1OCCc2ccc(Cl)cc21 (stereo in doubt) [listing 1 of 2 here],110 nM,4 nM,IC50 [24]: 0.4 nM; IC50 [25]: > 1000 nM; IC50 [26]: 3 nM; efflux ratio [27]: > 16; solubility at 24 h [28]: 100 µg/mL; IC50 [29]: 10 nM
,,,,,,,,,,,,,,,,,,Cc1sc(C(=O)c2cncnc2N[C@@H]2C[C@H](COS(N)(=O)=O)[C@@H](O)C2)cc1C1OCCc2ccc(Cl)cc21 (stereo in doubt) [listing 2 of 2 here],,,inhibition [30]: Active; inhibition [31]: Active; Activity [32]: Active; Activity [33]: Active
29 nM,,,,,,,,,,,,,,,,,,NS(=O)(=O)OC[C@H]1C[C@@H](Nc2ncncc2C(=O)c2ccn(Cc3ccccc3)n2)[C@H](O)[C@@H]1O,,,IC50 [24]: 1 nM; IC50 [25]: 58 nM; IC50 [34]: 6 nM; IC50 [35]: 50 nM; IC50 [36]: 1100 nM; IC50 [37]: 300 nM; IC50 [38]: 6 nM; IC50 [39]: 410 nM; IC50 [40]: 1400 nM; IC50 [26]: 26 nM
